Assay [1] has as its system Mus musculus. In words: Anticonvulsant activity in albino CF-1 mouse assessed as protection against maximal electroshock-induced seizures at 100 mg/kg, ip. The format is functional, organism-based. Also noted: dose 100 mg/kg. The essentials: (§1)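 Screened under the NINDS ASP in male albino Carworth Farms No. 1 mice (ip) or male albino Sprague-Dawley rats (ip or po), using MES, 6 Hz (32 mA) and subcutaneous pentylenetetrazol seizure tests. Initial qualitative tests used preset doses (e.g., 30, 50, 100 mg/kg). ED50 values with 95% confidence intervals came from dose–response data collected at the time of peak effect.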
A general note: In the maximal electroshock model the usual endpoint is tonic extension of the hind limbs.

Assay [2] concerns Mus musculus. In words: Anticonvulsant activity in ip dosed albino CF-1 mouse assessed as protection against 6 Hz psychomotor seizure measured at 0.5 hrs. Type of assay: functional. To be noted: albino CF-1, ip. The method, boiled down:
as §1

Activity calls are given as the source filed them. The calls are words filed in the database; no cut-off is given here.

The values that follow come from ChEMBL document CHEMBL3091364, “Benzyloxybenzylammonium chlorides: Simple amine salts that display anticonvulsant activity” (Bioorg Med Chem, 2013).

`Fc1cccc(COc2ccccc2)c1`: in the assay on Mus musculus [1], the result was inactive.
Take `COC[C@@H](NC(C)=O)C(=O)NCc1ccccc1` [LACOSAMIDE]: in the assay on Mus musculus [2], the ED50 (in general, the midpoint of the dose-response relation) turned out to be 10 mg/kg.
